ChEMBL document CHEMBL5029151, “Conformationally Constrained Peptides with High Affinity to the Vascular Endothelial Growth Factor” (J Med Chem, 2021)
pIC50, pKd: −log10 of the molar value. Positions of bridges follow the written chain, without caps; N, C: chain ends. Non-standard residues stand in square brackets, D forms with d. Residues, ends and D or L forms follow the SMILES beside them. Nle = CCCC[C@H](N)C(=O)O; Aib = CC(C)(N)C(=O)O

Assays:
[1] = Stability in porcine vitreous assessed as increase in life time measured at 10 uM after 10 days by UPLC-MS/MS analysis; format: ADME, tissue-based, Sus scrofa, Vitreous humor; details: pig, 240 h, time 10 day
How it was run: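 Peptide at 10 µM incubated at 37°C in porcine vitreous containing 1% penicillin/streptomycin, one separate tube per time point. Remaining parent peptide quantified by UPLC-MS/MS at each time point.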

[2] = Inhibition of VEGF-mediated in human HUVEC cell proliferation incubated for 48 hrs by MTT assay
How it was run: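 HUVECs seeded at 25,000/well in medium with 0.5 ng/mL VEGF165 for 48 h, then starved 24 h without VEGF or FBS. Peptide (4, 20, 100, 500 µM) premixed with 50 ng/mL VEGF165 for 2 h at 37°C, then added to cells for 48 h. MTT read-out as percent of no-peptide control OD, fitted to IC50; mean ± SD, n = 3.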

[3] = Binding affinity to VEGF (unknown origin) by microscale thermophoresis assay; set-up: species or system Homo sapiens
How it was run: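 Microscale thermophoresis with fluorescently labeled VEGF-RED (initial concentration 12 nM), read on a Monolith NT.115 Pico. Peptide and VEGF were measured immediately after mixing, with no incubation. KD derived from the thermophoresis signal.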

ARPE-19 = experiment: Cytotoxicity against human ARPE-19 cells assessed as cell viability up to 20 uM measured after 5 hrs by MTT assay; format: cell-based; details: arpe-19, 5 h
How it was run: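 ARPE-19 cells seeded at 20,000/well and grown overnight, then washed. Exposed 5 h at 37°C, 7% CO2 to peptide at 0.01–100 µM in complete medium. Medium replaced, cells grown a further 24 h. MTT 4 h at 37°C, formazan dissolved in 10% SDS/0.01 M HCl overnight, A570 read. Viability relative to untreated cells; poly-L-lysine-treated cells as control.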

[4] = Binding affinity to VEGF (unknown origin) incubated for 30 mins by microscale thermophoresis assay; set-up: species or system Homo sapiens
How it was run: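 Fluorescently labeled VEGF-RED (initial concentration 12 nM) mixed with peptide and incubated 30 min to reach complex equilibrium before microscale thermophoresis on a Monolith NT.115 Pico. KD obtained from the thermophoresis signal.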

Structure (SMILES) | Stability [1] | pKd [3] | pKd [4] | pIC50 [2] | Activity (ARPE-19)
CCCC[C@@H]1NC(=O)[C@H](C(C)C)NC(=O)[C@H](Cc2c[nH]cn2)NC(=O)[C@H]([C@@H](C)CC)NC(=O)[C@H](CC(=O)O)NC(=O)[C@@H](N)CSSC[C@@H](C(=O)N[C@@H](Cc2ccccc2)C(=O)N[C@@H](CCC(=O)O)C(=O)N[C@@H](CCCNC(=N)N)C(=O)N[C@@H](CC(C)C)C(=O)O)NC(=O)[C@H](CCC(=O)O)NC(=O)[C@H](Cc2c[nH]c3ccccc23)NC(=O)[C@H](CCC(=O)O)NC(=O)[C@H](Cc2c[nH]c3ccccc23)NC1=O | – | 5.00 | – | 4.92 | –
CCCC[C@@H]1NC(=O)[C@H](C(C)C)NC(=O)[C@H](Cc2c[nH]cn2)NC(=O)[C@H]([C@@H](C)CC)NC(=O)[C@H](CC(=O)O)NC(=O)[C@@H](NC(=O)[C@H](CC(N)=O)NC(=O)[C@@H](N)C(C)C)CSSC[C@@H](C(=O)N[C@@H](Cc2ccccc2)C(=O)N[C@@H](CCC(=O)O)C(=O)N[C@@H](CCCNC(=N)N)C(=O)N[C@@H](CC(C)C)C(=O)O)NC(=O)[C@H](CCC(=O)O)NC(=O)[C@H](Cc2c[nH]c3ccccc23)NC(=O)[C@H](CCC(=O)O)NC(=O)[C@H](Cc2c[nH]c3ccccc23)NC1=O | – | 5.71 | – | 5.40 | –
CCCC[C@@H]1NC(=O)[C@H](C(C)C)NC(=O)[C@H](Cc2c[nH]cn2)NC(=O)[C@H]([C@@H](C)CC)NC(=O)[C@H](CC(=O)O)NC(=O)[C@@H](NC(=O)[C@H](CCCCN)NC(=O)[C@H](CCCCN)NC(=O)C(C)(C)NC(=O)[C@@H](N)CCCCN)CSSC[C@@H](C(=O)N[C@@H](Cc2ccccc2)C(=O)N[C@@H](CCC(=O)O)C(=O)N[C@@H](CCCNC(=N)N)C(=O)N[C@@H](CC(C)C)C(=O)O)NC(=O)[C@H](CCC(=O)O)NC(=O)[C@H](Cc2c[nH]c3ccccc23)NC(=O)[C@H](CCC(=O)O)NC(=O)[C@H](Cc2c[nH]c3ccccc23)NC1=O | Stable | 6.27 | 5.52 | 5.22 | –
CCCC[C@@H]1NC(=O)[C@H](C(C)C)NC(=O)[C@H](Cc2c[nH]cn2)NC(=O)[C@H]([C@@H](C)CC)NC(=O)[C@H](CC(=O)O)NC(=O)[C@@H](NC(=O)[C@H](CC(N)=O)NC(=O)[C@@H]2CCCN2C(=O)[C@H](CCC(=O)O)NC(=O)[C@@H](N)C(C)C)CSSC[C@@H](C(=O)N[C@@H](Cc2ccccc2)C(=O)N[C@@H](CCC(=O)O)C(=O)N[C@@H](CCCNC(=N)N)C(=O)N[C@@H](CC(C)C)C(=O)O)NC(=O)[C@H](CCC(=O)O)NC(=O)[C@H](Cc2c[nH]c3ccccc23)NC(=O)C(C)(C)NC(=O)[C@H](Cc2c[nH]c3ccccc23)NC1=O (H-VEPNCDIHV[Nle]W[Aib]WECFERL-OH; disulfide 5-15) | Unstable | 6.03 | 6.82 | 5.46 | –

Now from value to compound, other results behind:

Stability [1] | pKd [3] | pKd [4] | Structure (SMILES) | pIC50 [2] | Activity (ARPE-19)
Stable | 4.93 | – | CCCC[C@@H]1NC(=O)[C@H](C(C)C)NC(=O)C(C)(C)NC(=O)[C@H]([C@@H](C)CC)NC(=O)[C@H](CC(=O)O)NC(=O)[C@@H](NC(=O)[C@H](CC(N)=O)NC(=O)[C@@H]2CCCN2C(=O)[C@H](CCC(=O)O)NC(=O)[C@@H](N)C(C)C)CSSC[C@@H](C(=O)N[C@@H](Cc2ccccc2)C(=O)N[C@@H](CCC(=O)O)C(=O)N[C@@H](CCCNC(=N)N)C(=O)N[C@@H](CC(C)C)C(=O)O)NC(=O)[C@H](CCC(=O)O)NC(=O)[C@H](Cc2c[nH]c3ccccc23)NC(=O)[C@H](CCC(=O)O)NC(=O)[C@H](Cc2c[nH]c3ccccc23)NC1=O | 4.30 | –
– | 5.41 | 6.52 | CCCC[C@@H]1NC(=O)[C@H](C(C)C)NC(=O)[C@H](Cc2c[nH]cn2)NC(=O)[C@H]([C@@H](C)CC)NC(=O)[C@H](CC(=O)O)NC(=O)[C@@H](NC(=O)[C@H](CC(N)=O)NC(=O)[C@@H]2CCCN2C(=O)[C@H](CCC(=O)O)NC(=O)[C@@H](N)C(C)C)CSSC[C@@H](C(=O)N[C@@H](Cc2ccccc2)C(=O)N[C@@H](CCC(=O)O)C(=O)N[C@@H](CCCNC(=N)N)C(=O)N[C@@H](CC(C)C)C(=O)O)NC(=O)[C@H](CCC(=O)O)NC(=O)[C@H](Cc2c[nH]c3ccccc23)NC(=O)[C@H](CCC(=O)O)NC(=O)[C@H](Cc2c[nH]c3ccccc23)NC1=O | 4.70 | Non-Toxic
Stable | 5.53 | 8.40 | CCCC[C@@H]1NC(=O)[C@H](C(C)C)NC(=O)[C@H](Cc2c[nH]cn2)NC(=O)[C@H]([C@@H](C)CC)NC(=O)[C@H](CC(=O)O)NC(=O)[C@@H](NC(=O)[C@H](CC(N)=O)NC(=O)[C@@H]2CCCN2C(=O)C(C)(C)NC(=O)[C@@H](N)C(C)C)CSSC[C@@H](C(=O)N[C@@H](Cc2ccccc2)C(=O)N[C@@H](CCC(=O)O)C(=O)N[C@@H](CCCNC(=N)N)C(=O)N[C@@H](CC(C)C)C(=O)O)NC(=O)[C@H](CCC(=O)O)NC(=O)[C@H](Cc2c[nH]c3ccccc23)NC(=O)[C@H](CCC(=O)O)NC(=O)[C@H](Cc2c[nH]c3ccccc23)NC1=O | 5.00 | –
